# Measured values published in ChEMBL document CHEMBL1165969, “Synthesis and cytotoxicity of novel indirubin-5-carboxamides” (Bioorg Med Chem, 2010).
# Columns and labels:
# [1] = target: Platelet-derived growth factor receptor alpha (Homo sapiens) (UniProt P16234); assay: Inhibition of PDGFRalpha assessed as residual activity at 10 uM after 80 mins by microplate scintillation counting
# [2] = target: Muscle, skeletal receptor tyrosine-protein kinase (Homo sapiens) (UniProt O15146); assay: Inhibition of MUSK assessed as residual activity at 1 uM after 80 mins by microplate scintillation counting
# [3] = target: Epidermal growth factor receptor (Homo sapiens) (UniProt P00533); assay: Inhibition of EGFR assessed as residual activity at 1 uM after 80 mins by microplate scintillation counting
# [4] = target: Tyrosine-protein kinase Fgr (Homo sapiens) (UniProt P09769); assay: Inhibition of FGR assessed as residual activity at 1 uM after 80 mins by microplate scintillation counting
# [5] = target: Aurora kinase B (Homo sapiens) (UniProt Q96GD4); assay: Inhibition of Aurora B assessed as residual activity at 1 uM after 80 mins by microplate scintillation counting
# [6] = target: Vascular endothelial growth factor receptor 3 (Homo sapiens) (UniProt P35916); assay: Inhibition of VEGFR3 assessed as residual activity at 1 uM after 80 mins by microplate scintillation counting
# Method in brief: (§1)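 Kinase profiling was outsourced to a contract laboratory as a panel of 30 protein kinases. Each compound was tested at two concentrations, and residual kinase activity was recorded.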
# [7] = target: Receptor-type tyrosine-protein kinase FLT3 (Homo sapiens) (UniProt P36888); assay: Inhibition of FLT3 assessed as residual activity at 10 uM after 80 mins by microplate scintillation counting
# [8] = target: T1, Glycogen synthase kinase-3 beta (Homo sapiens, UniProt P49841); assay: Inhibition of GSK3-beta assessed as residual activity at 1 uM after 80 mins by microplate scintillation counting
# [9] = target: T2, Cyclin-dependent kinase 5/CDK5 activator 1 (Homo sapiens) (UniProt Q00535+Q15078); assay: Inhibition of CDK5/p35 assessed as residual activity at 10 uM after 80 mins by microplate scintillation counting; type: protein-complex assay
# [10] = target: T2, Cyclin-dependent kinase 5/CDK5 activator 1 (Homo sapiens); assay: Inhibition of CDK5/p35 assessed as residual activity at 1 uM after 80 mins by microplate scintillation counting; type: protein-complex assay
# [11] = target: Serine/threonine-protein kinase B-raf (Homo sapiens) (UniProt P15056); assay: Inhibition of B-Raf assessed as residual activity at 10 uM after 80 mins by microplate scintillation counting
# [12] = target: Proto-oncogene tyrosine-protein kinase Src (Homo sapiens) (UniProt P12931); assay: Inhibition of SRC assessed as residual activity at 10 uM after 80 mins by microplate scintillation counting; method in brief: as §1
# [13] = target: T3, Cyclin-dependent kinase 2/cyclin A (Homo sapiens) (UniProt P24941+P20248+P78396); assay: Inhibition of CDK2/Cyclin A assessed as residual activity at 1 uM after 80 mins by microplate scintillation counting; type: protein-complex assay
# [14] = target: Mast/stem cell growth factor receptor Kit (Homo sapiens) (UniProt P10721); assay: Inhibition of KIT assessed as residual activity at 1 uM after 80 mins by microplate scintillation counting
# [15] = target: T3, Cyclin-dependent kinase 2/cyclin A (Homo sapiens); assay: Inhibition of CDK2/Cyclin A assessed as residual activity at 10 uM after 80 mins by microplate scintillation counting; type: protein-complex assay
# [16] = target: Platelet-derived growth factor receptor alpha (Homo sapiens) (UniProt P16234); assay: Inhibition of PDGFRalpha assessed as residual activity at 1 uM after 80 mins by microplate scintillation counting
# [17] = target: Receptor-type tyrosine-protein kinase FLT3 (Homo sapiens) (UniProt P36888); assay: Inhibition of FLT3 assessed as residual activity at 1 uM after 80 mins by microplate scintillation counting
# [18] = target: T1, Glycogen synthase kinase-3 beta; assay: Inhibition of GSK3-beta assessed as inhibition of [33Pi] incorporation after 80 mins by microplate scintillation counting
# [19] = target: Serine/threonine-protein kinase B-raf (Homo sapiens) (UniProt P15056); assay: Inhibition of B-Raf assessed as residual activity at 1 uM after 80 mins by microplate scintillation counting
# [20] = target: Proto-oncogene tyrosine-protein kinase receptor Ret (Homo sapiens) (UniProt P07949); assay: Inhibition of RET assessed as residual activity at 1 uM after 80 mins by microplate scintillation counting; method in brief: as §1
# [21] = target: Receptor tyrosine-protein kinase erbB-2 (Homo sapiens) (UniProt P04626); assay: Inhibition of ERBB2 assessed as residual activity at 10 uM after 80 mins by microplate scintillation counting
# [22] = target: Aurora kinase A (Homo sapiens) (UniProt O14965); assay: Inhibition of Aurora A assessed as residual activity at 10 uM after 80 mins by microplate scintillation counting
# [23] = target: RAF proto-oncogene serine/threonine-protein kinase (Homo sapiens) (UniProt P04049); assay: Inhibition of RAF1 assessed as residual activity at 10 uM after 80 mins by microplate scintillation counting; method in brief: as §1
# [24] = target: Aurora kinase C (Homo sapiens) (UniProt Q9UQB9); assay: Inhibition of Aurora C assessed as residual activity at 10 uM after 80 mins by microplate scintillation counting
# [25] = target: Serine/threonine-protein kinase Chk1 (Homo sapiens) (UniProt O14757); assay: Inhibition of CHK1 assessed as residual activity at 10 uM after 80 mins by microplate scintillation counting
# [26] = target: Fibroblast growth factor receptor 1 (Homo sapiens) (UniProt P11362); assay: Inhibition of FGFR1 assessed as residual activity at 10 uM after 80 mins by microplate scintillation counting
# [27] = target: Serine/threonine-protein kinase Chk2 (Homo sapiens) (UniProt O96017); assay: Inhibition of CHK2 assessed as residual activity at 10 uM after 80 mins by microplate scintillation counting
# [28] = target: Epidermal growth factor receptor (Homo sapiens) (UniProt P00533); assay: Inhibition of EGFR assessed as residual activity at 10 uM after 80 mins by microplate scintillation counting
# [29] = target: Cyclin-dependent kinase 4/cyclin D1 (Homo sapiens) (UniProt P11802+P24385); assay: Inhibition of CDK4/Cyclin D1 assessed as residual activity at 1 uM after 80 mins by microplate scintillation counting; type: protein-complex assay
# [30] = Solubility in water by spectrophotometry; type: physicochemical
# [31] = target: Proto-oncogene tyrosine-protein kinase receptor Ret (Homo sapiens) (UniProt P07949); assay: Inhibition of RET assessed as residual activity at 10 uM after 80 mins by microplate scintillation counting; method in brief: as §1
# [32] = target: Serine/threonine-protein kinase Chk1 (Homo sapiens) (UniProt O14757); assay: Inhibition of CHK1 assessed as residual activity at 1 uM after 80 mins by microplate scintillation counting
# [33] = target: Tyrosine-protein kinase ABL1 (Homo sapiens) (UniProt P00519); assay: Inhibition of ABL1 assessed as residual activity at 1 uM after 80 mins by microplate scintillation counting
# [34] = Antiproliferative activity against human LXFL 529L cells after 3 days by sulforhodamine B assay; type: functional, cell-based; settings: Homo sapiens, LXFL 529L, 72 h
# Method in brief: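 Cells kept at 37 °C in humidified 5% CO2 in RPMI 1640 with 10% heat-inactivated FBS, penicillin (100 units/mL) and streptomycin, and checked for mycoplasma. Seeded, grown 24 h, then exposed to drug for 3 days in serum-containing medium. Fixed with 50% TCA solution for 1 h at 4 °C, stained with 0.4% SRB, dye eluted in 10 mM Tris pH 10.5, read at 570 nm. Growth expressed as % T/C; IC50 derived.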
# [35] = target: Focal adhesion kinase 1 (Homo sapiens) (UniProt Q05397); assay: Inhibition of FAK assessed as residual activity at 1 uM after 80 mins by microplate scintillation counting
# Chain of Serine/threonine-protein kinase B-raf (Homo sapiens) (P15056 whole entry): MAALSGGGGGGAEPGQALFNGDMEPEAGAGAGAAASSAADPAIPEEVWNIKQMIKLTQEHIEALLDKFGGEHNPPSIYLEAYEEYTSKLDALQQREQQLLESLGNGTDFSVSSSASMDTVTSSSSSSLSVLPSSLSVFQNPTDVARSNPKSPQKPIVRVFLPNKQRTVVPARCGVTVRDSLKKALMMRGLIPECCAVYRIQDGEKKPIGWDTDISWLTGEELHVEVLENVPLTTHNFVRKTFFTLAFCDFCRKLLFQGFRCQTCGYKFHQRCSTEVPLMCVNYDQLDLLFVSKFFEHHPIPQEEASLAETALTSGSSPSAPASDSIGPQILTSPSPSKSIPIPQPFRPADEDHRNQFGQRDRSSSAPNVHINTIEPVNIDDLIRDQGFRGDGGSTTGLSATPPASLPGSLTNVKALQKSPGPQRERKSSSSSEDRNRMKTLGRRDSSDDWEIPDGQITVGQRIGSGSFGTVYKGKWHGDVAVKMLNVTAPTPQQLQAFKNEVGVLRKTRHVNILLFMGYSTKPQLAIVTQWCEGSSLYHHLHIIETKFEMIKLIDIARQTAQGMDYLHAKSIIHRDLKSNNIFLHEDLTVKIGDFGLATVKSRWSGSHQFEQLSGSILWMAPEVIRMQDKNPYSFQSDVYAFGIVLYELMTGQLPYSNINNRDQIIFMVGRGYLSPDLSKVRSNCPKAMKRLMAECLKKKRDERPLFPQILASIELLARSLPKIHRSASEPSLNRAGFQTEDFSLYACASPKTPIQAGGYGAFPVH
# T2 sequence (Q00535 whole entry): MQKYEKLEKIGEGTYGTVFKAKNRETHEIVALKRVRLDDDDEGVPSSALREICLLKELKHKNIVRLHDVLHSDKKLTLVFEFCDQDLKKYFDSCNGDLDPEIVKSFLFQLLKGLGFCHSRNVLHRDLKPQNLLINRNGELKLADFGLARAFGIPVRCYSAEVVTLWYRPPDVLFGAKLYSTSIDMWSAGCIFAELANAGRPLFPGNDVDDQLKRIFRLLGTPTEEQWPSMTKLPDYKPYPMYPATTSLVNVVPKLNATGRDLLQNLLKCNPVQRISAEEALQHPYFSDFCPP
# T2 sequence (Q15078 99-307 partner limits assumed): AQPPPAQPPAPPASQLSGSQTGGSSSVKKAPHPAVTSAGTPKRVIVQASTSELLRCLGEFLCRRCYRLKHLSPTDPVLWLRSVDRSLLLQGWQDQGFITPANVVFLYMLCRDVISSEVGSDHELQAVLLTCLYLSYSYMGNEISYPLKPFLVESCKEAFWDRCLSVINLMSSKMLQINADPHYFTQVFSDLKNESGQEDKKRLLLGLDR
# Chain of Epidermal growth factor receptor (Homo sapiens) (P00533 whole entry): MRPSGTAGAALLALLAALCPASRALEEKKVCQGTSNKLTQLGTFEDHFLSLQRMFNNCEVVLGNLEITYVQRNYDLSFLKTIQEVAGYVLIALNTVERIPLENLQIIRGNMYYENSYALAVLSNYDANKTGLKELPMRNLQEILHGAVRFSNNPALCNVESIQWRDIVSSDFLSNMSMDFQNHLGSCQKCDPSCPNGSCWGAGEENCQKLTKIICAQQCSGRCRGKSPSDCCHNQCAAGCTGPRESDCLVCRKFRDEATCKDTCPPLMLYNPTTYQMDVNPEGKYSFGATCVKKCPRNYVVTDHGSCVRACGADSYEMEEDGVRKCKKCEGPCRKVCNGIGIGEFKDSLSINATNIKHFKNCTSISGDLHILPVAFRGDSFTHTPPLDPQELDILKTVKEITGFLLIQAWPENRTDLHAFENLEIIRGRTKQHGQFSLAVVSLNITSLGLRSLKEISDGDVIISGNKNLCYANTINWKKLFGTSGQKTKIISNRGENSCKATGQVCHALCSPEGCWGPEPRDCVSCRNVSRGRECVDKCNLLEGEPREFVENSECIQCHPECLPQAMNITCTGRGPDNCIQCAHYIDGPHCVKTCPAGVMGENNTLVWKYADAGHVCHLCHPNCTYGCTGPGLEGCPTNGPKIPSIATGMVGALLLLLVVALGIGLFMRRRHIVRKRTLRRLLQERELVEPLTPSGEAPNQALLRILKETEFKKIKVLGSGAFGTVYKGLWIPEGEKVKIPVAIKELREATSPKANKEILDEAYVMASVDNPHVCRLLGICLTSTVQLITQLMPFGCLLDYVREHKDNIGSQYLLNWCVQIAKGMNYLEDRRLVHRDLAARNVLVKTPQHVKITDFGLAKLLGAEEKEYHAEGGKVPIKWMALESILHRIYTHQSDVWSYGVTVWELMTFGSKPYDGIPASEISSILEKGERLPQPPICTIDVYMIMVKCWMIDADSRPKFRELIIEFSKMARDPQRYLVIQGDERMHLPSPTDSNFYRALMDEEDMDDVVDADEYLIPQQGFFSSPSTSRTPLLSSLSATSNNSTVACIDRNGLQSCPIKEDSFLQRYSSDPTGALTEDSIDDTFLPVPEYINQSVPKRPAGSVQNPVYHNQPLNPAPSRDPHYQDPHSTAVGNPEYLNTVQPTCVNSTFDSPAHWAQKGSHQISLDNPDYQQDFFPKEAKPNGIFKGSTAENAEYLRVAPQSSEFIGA
# Chain of Receptor-type tyrosine-protein kinase FLT3 (Homo sapiens) (P36888 whole entry): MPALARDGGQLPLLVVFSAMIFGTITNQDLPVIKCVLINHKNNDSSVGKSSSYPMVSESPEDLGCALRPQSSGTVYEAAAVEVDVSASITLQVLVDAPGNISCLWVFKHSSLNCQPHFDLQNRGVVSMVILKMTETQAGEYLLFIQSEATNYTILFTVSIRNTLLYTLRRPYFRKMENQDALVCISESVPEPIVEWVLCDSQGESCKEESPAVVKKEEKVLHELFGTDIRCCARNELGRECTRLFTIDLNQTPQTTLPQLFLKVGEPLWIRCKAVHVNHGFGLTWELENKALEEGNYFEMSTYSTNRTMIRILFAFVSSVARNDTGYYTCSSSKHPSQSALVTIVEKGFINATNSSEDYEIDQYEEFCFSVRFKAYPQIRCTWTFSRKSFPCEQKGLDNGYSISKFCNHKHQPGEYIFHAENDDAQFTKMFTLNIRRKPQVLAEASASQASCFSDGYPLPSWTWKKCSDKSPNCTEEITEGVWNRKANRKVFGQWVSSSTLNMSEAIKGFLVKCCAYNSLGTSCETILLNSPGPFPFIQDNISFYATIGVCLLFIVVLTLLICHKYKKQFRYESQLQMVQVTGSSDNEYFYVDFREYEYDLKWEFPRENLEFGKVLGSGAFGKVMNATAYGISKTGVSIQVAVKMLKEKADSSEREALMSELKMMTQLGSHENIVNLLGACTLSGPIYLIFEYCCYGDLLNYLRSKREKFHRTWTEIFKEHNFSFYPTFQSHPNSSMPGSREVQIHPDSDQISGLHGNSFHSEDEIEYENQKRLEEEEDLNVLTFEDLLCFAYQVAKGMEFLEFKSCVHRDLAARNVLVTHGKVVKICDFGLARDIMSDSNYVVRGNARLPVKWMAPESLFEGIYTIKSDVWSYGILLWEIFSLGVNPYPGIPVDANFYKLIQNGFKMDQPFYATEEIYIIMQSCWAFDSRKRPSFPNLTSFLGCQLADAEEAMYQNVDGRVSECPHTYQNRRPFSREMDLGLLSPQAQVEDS
# Chain of Platelet-derived growth factor receptor alpha (Homo sapiens) (P16234 whole entry): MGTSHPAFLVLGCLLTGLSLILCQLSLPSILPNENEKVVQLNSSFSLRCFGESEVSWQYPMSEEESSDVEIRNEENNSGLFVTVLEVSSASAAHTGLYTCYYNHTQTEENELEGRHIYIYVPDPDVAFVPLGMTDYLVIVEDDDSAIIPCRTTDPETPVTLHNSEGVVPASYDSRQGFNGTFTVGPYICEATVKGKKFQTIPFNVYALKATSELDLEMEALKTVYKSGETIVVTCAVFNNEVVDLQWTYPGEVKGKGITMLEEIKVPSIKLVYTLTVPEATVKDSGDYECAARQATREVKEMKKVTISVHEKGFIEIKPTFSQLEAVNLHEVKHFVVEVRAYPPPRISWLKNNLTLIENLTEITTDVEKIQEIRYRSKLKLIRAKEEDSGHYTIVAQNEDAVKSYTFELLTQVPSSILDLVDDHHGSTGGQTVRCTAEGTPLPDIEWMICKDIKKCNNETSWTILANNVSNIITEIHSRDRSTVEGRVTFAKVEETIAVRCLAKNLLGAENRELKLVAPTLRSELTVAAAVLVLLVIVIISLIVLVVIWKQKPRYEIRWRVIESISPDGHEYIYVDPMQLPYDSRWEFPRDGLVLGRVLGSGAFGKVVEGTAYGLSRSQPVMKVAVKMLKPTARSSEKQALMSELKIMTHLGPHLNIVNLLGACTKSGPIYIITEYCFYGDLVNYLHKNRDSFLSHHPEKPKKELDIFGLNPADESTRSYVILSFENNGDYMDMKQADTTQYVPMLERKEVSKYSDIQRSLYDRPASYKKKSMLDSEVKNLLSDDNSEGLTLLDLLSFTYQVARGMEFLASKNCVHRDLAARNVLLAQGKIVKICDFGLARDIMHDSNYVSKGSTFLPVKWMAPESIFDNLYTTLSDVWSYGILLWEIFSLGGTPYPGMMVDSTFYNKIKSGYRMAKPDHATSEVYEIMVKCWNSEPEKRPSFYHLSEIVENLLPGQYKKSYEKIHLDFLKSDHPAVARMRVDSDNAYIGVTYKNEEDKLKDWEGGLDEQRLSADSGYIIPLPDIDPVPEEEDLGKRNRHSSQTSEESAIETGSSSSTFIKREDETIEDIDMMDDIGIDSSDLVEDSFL
# Chain of Serine/threonine-protein kinase Chk1 (Homo sapiens) (O14757 whole entry): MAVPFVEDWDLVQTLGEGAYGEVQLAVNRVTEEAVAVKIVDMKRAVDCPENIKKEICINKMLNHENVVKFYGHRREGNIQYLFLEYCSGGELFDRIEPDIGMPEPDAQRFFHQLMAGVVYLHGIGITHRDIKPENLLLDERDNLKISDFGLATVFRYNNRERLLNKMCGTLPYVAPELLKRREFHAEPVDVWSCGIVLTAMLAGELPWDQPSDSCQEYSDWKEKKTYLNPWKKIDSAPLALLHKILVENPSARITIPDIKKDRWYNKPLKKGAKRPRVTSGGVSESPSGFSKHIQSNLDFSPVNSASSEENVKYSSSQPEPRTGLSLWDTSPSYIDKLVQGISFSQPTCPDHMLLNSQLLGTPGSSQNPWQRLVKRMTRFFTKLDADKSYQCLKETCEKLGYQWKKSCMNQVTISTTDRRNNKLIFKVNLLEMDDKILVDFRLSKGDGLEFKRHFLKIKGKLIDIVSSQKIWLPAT
smiles,measurement,setting,value
CN1CCN(c2ccc(NC(=O)c3ccc4c(c3)/C(=C3/Nc5ccccc5C3=O)C(=O)N4)cc2)CC1,Activity,[1],31%
same,Activity,[2],81%
same,Activity,[3],99%
same,Activity,[4],99%
same,Activity,[5],98%
same,Activity,[6],99%
same,Activity,[7],11%
same,Activity,[8],27%
same,Activity,[9],16%
same,Activity,[10],53%
same,Activity,[11],106%
same,Activity,[12],271%
same,Activity,[13],60%
same,Activity,[14],98%
same,Activity,[15],20%
same,Activity,[16],94%
same,Activity,[17],67%
same,IC50,[18],100 nM
same,Activity,[19],103%
same,Activity,[20],78%
same,Activity,[21],40%
same,Activity,[22],63%
same,Activity,[23],53%
same,Activity,[24],92%
same,Activity,[25],45%
same,Activity,[26],83%
same,Activity,[27],69%
same,Activity,[28],43%
same,Activity,[29],64%
same,solubility,[30],520 µg/mL
same,Activity,[31],58%
same,Activity,[32],106%
same,Activity,[33],88%
same,IC50,[34],540 nM
same,Activity,[35],103%
